From ChEMBL document CHEMBL1124462, “Synthesis, DNA binding, and biological evaluation of synthetic precursors and novel analogues of netropsin” (J Med Chem, 1989)
Converted amounts (≈) assume the structure as drawn.

Assays:
[1] = tested on: Vero; experiment: Minimum cytotoxic concentration required to cause a microscopically detectable alteration of normal cell morphology and show antiviral activity in african green monkey (Vero B) cells; type: functional; settings: Chlorocebus sabaeus
[2] = tested on: Raji; experiment: Dose required to inhibit Human B-Lymphoblast (Raji) cell proliferation by 50%; type: functional; settings: read-out: CD50 (the source's name)
[3] = tested on: HeLa; experiment: Minimum inhibitory concentration required to reduce Coxsackie virus B4 induced cytopathogenicity by 50% in HeLa cells; type: functional; settings: Homo sapiens
How it was run: (§1)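 Cell cultures (PRK, HeLa or Vero B) are infected at 100 × CCID50. Cytopathogenicity is recorded once it reaches completion in the untreated virus-infected controls. The minimum inhibitory concentration is given in μg/mL.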

[4] = tested on: HeLa; experiment: Minimum cytotoxic concentration required to cause a microscopically detectable alteration of normal cell morphology and show antiviral activity in HeLa cells; type: functional; settings: Homo sapiens
How it was run: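 HeLa cell cultures exposed to compound for the same duration as the antiviral assay, then examined microscopically. The minimum cytotoxic concentration is the lowest level causing detectable alteration of normal cell morphology. Values are in μg/mL.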

[5] = tested on: L1210; experiment: Dose required to inhibit Murine leukemia (L1210) cell proliferation by 50%; type: functional; settings: Mus musculus, read-out: CD50 (the source's name)
[6] = tested on: Nucleic Acid; experiment: Association constant against the polynucleotide poly (dA-dT).; type: nucleic-acid assay
How it was run: (§2)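 Competition with ethidium bromide binding at 25 °C in 0.01 M cacodylate buffer, pH 7.0, with 1.26 μM ethidium bromide and 1 μM polynucleotide. Bound ethidium is estimated from its fluorescence increase (V = 34 for poly(dA-dT), 25 for poly(dG-dC)). IC50 for 50% ethidium displacement comes from a fitted competition sigmoid. Kapp is calculated from IC50 assuming a binding size of four base pairs.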

[7] = tested on: Human alphaherpesvirus 2; experiment: Minimum inhibitory concentration required to reduce herpes simplex virus-2(G) induced cytopathogenicity by 50% in primary rabbit kidney cells (PRK); type: functional; how it was run: as §1
[8] = tested on: Human alphaherpesvirus 1; experiment: Minimum inhibitory concentration required to reduce herpes simplex virus-1 (KOS) induced cytopathogenicity by 50% in primary rabbit kidney cells(PRK); type: functional; how it was run: as §1
[9] = tested on: Vesicular stomatitis virus; experiment: Minimum inhibitory concentration required to reduce vesicular stomatitis virus induced cytopathogenicity by 50% in primary rabbit kidney cells (PRK); type: functional
[10] = organism: Oryctolagus cuniculus; experiment: Minimum cytotoxic concentration required to cause a microscopically detectable alteration of normal cell morphology and show antiviral activity in primary rabbit kidney (PRK) cells; type: functional
[11] = Dose required to inhibit Human T-Lymphoblast (Molt/4F) cell proliferation by 50%; type: functional; settings: read-out: CD50 (the source's name)
[12] = tested on: Sindbis virus; experiment: Minimum inhibitory concentration required to reduce Sindbis virus induced cytopathogenicity by 50% in african green monkey (VeroB) cells; type: functional; how it was run: as §1
[13] = tested on: Vero; experiment: Minimum inhibitory concentration required to reduce parainfluenza virus-3 induced cytopathogenicity by 50% in african green monkey (VeroB) cells; type: functional, Human respirovirus 3; settings: Chlorocebus sabaeus; how it was run: as §1
[14] = tested on: Mammalian orthoreovirus 1; experiment: Minimum inhibitory concentration required to reduce reovirus-1 induced cytopathogenicity by 50% in african green monkey (VeroB)cells; type: functional; how it was run: as §1
[15] = tested on: Semliki Forest virus; experiment: Minimum inhibitory concentration required to reduce semliki forest virus induced cytopathogenicity by 50% in african green monkey (VeroB) cells; type: functional; how it was run: as §1
[16] = tested on: Nucleic Acid; experiment: Association constant against polynucleotide poly (dG-dC); type: nucleic-acid assay; how it was run: as §2
[17] = tested on: Vero; experiment: Minimum inhibitory concentration required to reduce Coxsackie virus B4 induced cytopathogenicity by 50% in african green monkey (VeroB) cells; type: functional, Coxsackievirus B4; settings: Chlorocebus sabaeus; how it was run: as §1
[18] = tested on: FM3A; experiment: In vitro inhibition of FM3A (murine mammary carcinoma) cell proliferation.; type: functional; settings: Mus musculus, read-out: CD50 (the source's name)
[19] = tested on: Nucleic Acid; experiment: Ratio of association constant of poly (dA-dT) and poly (dG-dC); type: nucleic-acid assay
How it was run: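 Kapp for poly(dA-dT) and for poly(dG-dC) is each determined by ethidium bromide competition in 0.01 M cacodylate, pH 7.0, 25 °C, with 1.26 μM ethidium and 1 μM polynucleotide. IC50 comes from a fitted competition sigmoid and is converted to Kapp assuming a four-base-pair binding size. The ratio is taken between the two polynucleotides.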

Compound: Cn1c(C(=O)NCCC(=N)N)ccc1[N+](=O)[O-]
- MCC [1]: > 400 µg/mL
- CC50 [2]: > 50 µg/mL
- MIC [3]: > 400 µg/mL
- MCC [4]: > 400 µg/mL
- CC50 [5]: > 50 µg/mL
- K app [6]: < 100 M⁻¹
- MIC [7]: > 100 µg/mL
- MIC [8]: > 200 µg/mL
- MIC [9]: > 400 µg/mL
- MCC [10]: >400 µg/mL
- CC50 [11]: > 50 µg/mL
- MIC [12]: > 200 µg/mL
- MIC [13]: 100 µg/mL (≈ 418 µM)
- MIC [14]: > 100 µg/mL
- MIC [15]: > 200 µg/mL
- K app [16]: < 100 M⁻¹
- MIC [17]: > 100 µg/mL

Compound: CC(NC(=O)C(C)NC(=O)c1cc(NC(=O)c2cc(NC(=O)CNC(=N)N)cn2C)cn1C)C(=O)O (configuration not stated)
- MCC [1]: > 400 µg/mL
- CC50 [2]: > 100 µg/mL
- CC50 [18]: > 100 µg/mL
- MIC [3]: > 400 µg/mL
- MCC [4]: > 400 µg/mL
- CC50 [5]: > 100 µg/mL
- K app [6]: 1200 M⁻¹
- Ratio [19]: 1
- MIC [7]: > 400 µg/mL
- MIC [8]: > 400 µg/mL
- MIC [9]: > 400 µg/mL
- MCC [10]: >400 µg/mL
- CC50 [11]: > 100 µg/mL
- MIC [12]: > 400 µg/mL
- MIC [13]: > 400 µg/mL
- MIC [14]: > 200 µg/mL
- MIC [15]: > 400 µg/mL
- K app [16]: 1200 M⁻¹
- MIC [17]: > 400 µg/mL

Compound: C[C@H](NC(=O)c1cc(NC(=O)c2cc(NC(=O)CNC(=N)N)cn2C)cn1C)C(=O)N[C@@H](C)C(=O)N[C@@H](C)C(=O)OC(C)(C)C
- MCC [1]: > 400 µg/mL
- CC50 [2]: > 100 µg/mL
- CC50 [18]: > 100 µg/mL
- MIC [3]: > 400 µg/mL
- MCC [4]: > 400 µg/mL
- CC50 [5]: > 100 µg/mL
- K app [6]: 20000 M⁻¹
- Ratio [19]: 6.06
- MIC [7]: > 100 µg/mL
- MIC [8]: > 100 µg/mL
- MIC [9]: > 200 µg/mL
- MCC [10]: 400 µg/mL
- CC50 [11]: > 100 µg/mL
- MIC [12]: > 400 µg/mL
- MIC [13]: > 400 µg/mL
- MIC [14]: > 200 µg/mL
- MIC [15]: > 400 µg/mL
- K app [16]: 3300 M⁻¹
- MIC [17]: > 200 µg/mL

Compound: Cn1cc(NC(=O)CNC(=N)N)cc1C(=O)NCCCNCCCCN
- MCC [1]: > 400 µg/mL
- CC50 [2]: > 200 µg/mL
- CC50 [18]: > 200 µg/mL
- MIC [3]: > 400 µg/mL
- MCC [4]: > 400 µg/mL
- CC50 [5]: > 200 µg/mL
- Ratio [19]: 5.26
- MIC [7]: > 400 µg/mL
- MIC [8]: > 400 µg/mL
- MIC [9]: > 400 µg/mL
- MCC [10]: >400 µg/mL
- CC50 [11]: > 200 µg/mL
- MIC [12]: > 400 µg/mL
- MIC [13]: > 200 µg/mL
- MIC [14]: > 200 µg/mL
- MIC [15]: > 400 µg/mL
- MIC [17]: > 400 µg/mL

Compound: CC(NC(=O)c1cc(NC(=O)c2cc(NC(=O)CNC(=N)N)cn2C)cn1C)C(=O)OC(C)(C)C (configuration not stated)
- MCC [1]: > 400 µg/mL
- CC50 [2]: > 100 µg/mL
- CC50 [18]: > 100 µg/mL
- MIC [3]: > 400 µg/mL
- MCC [4]: > 400 µg/mL
- CC50 [5]: > 100 µg/mL
- K app [6]: 8700 M⁻¹
- Ratio [19]: 0.87
- MIC [7]: > 400 µg/mL
- MIC [8]: > 400 µg/mL
- MIC [9]: > 400 µg/mL
- MCC [10]: >400 µg/mL
- CC50 [11]: > 100 µg/mL
- MIC [12]: > 400 µg/mL
- MIC [13]: > 400 µg/mL
- MIC [14]: > 400 µg/mL
- MIC [15]: > 400 µg/mL
- K app [16]: 10000 M⁻¹
- MIC [17]: > 400 µg/mL

Compound: Cn1cc(NC(=O)c2cc(NC(=O)c3cc(NC=O)cn3C)cn2C)cc1C(=O)NCCC(=N)N
- K app [6]: 8.5e+07 M⁻¹
- Ratio [19]: 3400
- K app [16]: 25000 M⁻¹

Compound: Cn1cc([N+](=O)[O-])cc1C(=O)O
- MCC [1]: > 400 µg/mL
- CC50 [2]: > 100 µg/mL
- CC50 [18]: > 100 µg/mL
- MIC [3]: > 400 µg/mL
- MCC [4]: > 400 µg/mL
- CC50 [5]: > 100 µg/mL
- MIC [7]: > 400 µg/mL
- MIC [8]: > 400 µg/mL
- MIC [9]: > 400 µg/mL
- MCC [10]: >400 µg/mL
- CC50 [11]: > 100 µg/mL
- MIC [12]: > 400 µg/mL
- MIC [13]: > 400 µg/mL
- MIC [14]: > 400 µg/mL
- MIC [15]: > 400 µg/mL
- MIC [17]: > 200 µg/mL

Compound: Cn1cc([N+](=O)[O-])cc1C(=O)NCCC(=N)N
- MCC [1]: > 400 µg/mL
- CC50 [2]: > 50 µg/mL
- MIC [3]: > 400 µg/mL
- MCC [4]: > 400 µg/mL
- CC50 [5]: > 50 µg/mL
- K app [6]: < 100 M⁻¹
- MIC [7]: > 200 µg/mL
- MIC [8]: > 200 µg/mL
- MIC [9]: > 400 µg/mL
- MCC [10]: >400 µg/mL
- CC50 [11]: > 50 µg/mL
- MIC [12]: > 200 µg/mL
- MIC [13]: > 200 µg/mL
- MIC [14]: > 200 µg/mL
- MIC [15]: > 200 µg/mL
- K app [16]: < 100 M⁻¹
- MIC [17]: > 200 µg/mL
